According to ChEMBL document CHEMBL3865784 (Eur J Med Chem, 2016):
Active and inactive are the calls of the source. The rule behind the calls is not given here.

Tests used:
PC-3 [1] = assay: Induction of apoptosis in human PC3 cells assessed as externalization of phosphatidylserine on cell surface by measuring early apoptotic cells at 5 uM after 6 hrs by Annexin-V/FITC/PI staining by flow cytometry (reference value: 0.93 +/- 0.05%); format: functional
PC-3 [2] = assay: Induction of apoptosis in human PC3 cells assessed as externalization of phosphatidylserine on cell surface by measuring late apoptotic cells at 5 uM after 6 hrs by Annexin-V/FITC/PI staining by flow cytometry (reference value: 0%); format: functional
[3] = Cytotoxicity against NQO1-deficient human HL60 cells assessed as reduction in cell viability after 72 hrs by MTT assay; format: functional, cell-based; conditions: HL-60, 72 h
Procedure, shortened: (§1)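 Cancer lines from NCI, grown in RPMI 1640 with 10% FBS, 2 mM L-glutamine, penicillin/streptomycin, 37 °C, 5% CO2; seeded 0.1 × 10^6 cells/well (HL-60) or 0.7 × 10^5 cells/well (solid tumours). Compounds in DMSO, final 0.1% v/v; DMSO vehicle as negative control.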

[4] = Cytotoxicity against human HCT116 cells expressing NQO1 assessed as reduction in cell viability after 72 hrs by MTT assay; format: functional, cell-based; conditions: HCT-116, 72 h; procedure, shortened: as §1
[5] = Cytotoxicity against human PC3 cells overexpressing NQO1 assessed as reduction in cell viability after 72 hrs by MTT assay; format: functional, cell-based; conditions: PC-3, 72 h
[6] = Cytotoxicity against human SF295 cells overexpressing NQO1 assessed as reduction in cell viability after 72 hrs by MTT assay; format: functional, cell-based; conditions: SF-295, 72 h
[7] = Cytotoxicity against human MDA-MB-435 cells overexpressing NQO1 assessed as reduction in cell viability after 72 hrs by MTT assay; format: functional, cell-based; conditions: MDA-MB-435, 72 h; procedure, shortened: as §1
[8] = Cytotoxicity against human OVCAR8 cells overexpressing NQO1 assessed as reduction in cell viability after 72 hrs by MTT assay; format: functional, cell-based; conditions: OVCAR-8, 72 h; procedure, shortened: as §1
[9] = Cytotoxicity against NQO1-deficient human PBMC assessed as reduction in cell viability after 72 hrs by MTT assay; format: toxicity, cell-based; conditions: pbmc
[10] = Cytotoxicity against NQO1-deficient chinese hamster V79 cells assessed as reduction in cell viability after 72 hrs by MTT assay; format: toxicity, cell-based, Cricetulus griseus; conditions: v79
Mus musculus = organism: Mus musculus; assay: Cytotoxicity against NQO1-deficient mouse L929 cells assessed as reduction in cell viability after 72 hrs by MTT assay; format: toxicity, cell-based; conditions: l929
HL-60 [11] = assay: Selectivity index, ratio of IC50 for NQO1-deficient human PBMC to IC50 for NQO1-deficient human HL60 cells
Procedure, shortened: (§2)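 Selectivity index is IC50 in the normal cells divided by IC50 in the cancer line. Normal cells: V79 and L929 in DMEM, PBMC in RPMI with phytohaemagglutinin. Cancer lines in RPMI with 10% FBS, seeded at 0.1 × 10^6 (HL-60) or 0.7 × 10^5 cells/well (solid tumors). Absorbance 550 nm; nonlinear regression.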

HL-60 [12] = assay: Selectivity index, ratio of IC50 for NQO1-deficient chinese hamster V79 cells to IC50 for NQO1-deficient human HL60 cells; format: functional; procedure, shortened: as §2
L929 [13] = assay: Selectivity index, ratio of IC50 for NQO1-deficient mouse L929 cells to IC50 for NQO1-deficient human HL60 cells; format: functional; procedure, shortened: as §2
HCT-116 [14] = assay: Selectivity index, ratio of IC50 for NQO1-deficient human PBMC to IC50 for human HCT116 cells expressing NQO1
Procedure, shortened: as §2, with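 “line. All IC50s come from 72 h MTT assays.” for “line.”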

HCT-116 [15] = assay: Selectivity index, ratio of IC50 for NQO1-deficient chinese hamster V79 cells to IC50 for human HCT116 cells expressing NQO1
Procedure, shortened: as §2, with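 “line. All IC50s come from 72 h MTT assays.” for “line.”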

HCT-116 [16] = assay: Selectivity index, ratio of IC50 for NQO1-deficient mouse L929 cells to IC50 for human HCT116 cells expressing NQO1
Procedure, shortened: as §2, with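 “line. All IC50s come from 72 h MTT assays.” for “line.”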

PC-3 [17] = assay: Selectivity index, ratio of IC50 for NQO1-deficient human PBMC to IC50 for human PC3 cells overexpressing NQO1; procedure, shortened: as §2
V79 [18] = assay: Selectivity index, ratio of IC50 for NQO1-deficient chinese hamster V79 cells to IC50 for human PC3 cells overexpressing NQO1; procedure, shortened: as §2
L929 [19] = assay: Selectivity index, ratio of IC50 for NQO1-deficient mouse L929 cells to IC50 for human PC3 cells overexpressing NQO1; procedure, shortened: as §2
SF-295 [20] = assay: Selectivity index, ratio of IC50 for NQO1-deficient human PBMC to IC50 for human SF295 cells overexpressing NQO1; procedure, shortened: as §2
SF-295 [21] = assay: Selectivity index, ratio of IC50 for NQO1-deficient chinese hamster V79 cells to IC50 for human SF295 cells overexpressing NQO1; procedure, shortened: as §2
L929 [22] = assay: Selectivity index, ratio of IC50 for NQO1-deficient mouse L929 cells to IC50 for human SF295 cells overexpressing NQO1; procedure, shortened: as §2
[23] = Selectivity index, ratio of IC50 for NQO1-deficient human PBMC to IC50 for human MDA-MB-435 cells overexpressing NQO1; procedure, shortened: as §2
V79 [24] = assay: Selectivity index, ratio of IC50 for NQO1-deficient chinese hamster V79 cells to IC50 for human MDA-MB-435 cells overexpressing NQO1; procedure, shortened: as §2
L929 [25] = assay: Selectivity index, ratio of IC50 for NQO1-deficient mouse L929 cells to IC50 for human MDA-MB-435 cells overexpressing NQO1; procedure, shortened: as §2
OVCAR-8 [26] = assay: Selectivity index, ratio of IC50 for NQO1-deficient human PBMC to IC50 for human OVCAR8 cells overexpressing NQO1
Procedure, shortened: as §2, with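 “line. All IC50s come from 72 h MTT assays.” for “line.”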

OVCAR-8 [27] = assay: Selectivity index, ratio of IC50 for NQO1-deficient chinese hamster V79 cells to IC50 for human OVCAR8 cells overexpressing NQO1
Procedure, shortened: as §2, with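 “line. All IC50s come from 72 h MTT assays.” for “line.”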

L929 [28] = assay: Selectivity index, ratio of IC50 for NQO1-deficient mouse L929 cells to IC50 for human OVCAR8 cells overexpressing NQO1; procedure, shortened: as §2
[29] = biological target: NAD(P)H dehydrogenase [quinone] 1 (Homo sapiens) (UniProt P15559); assay: Activation of NQO1 in human PC3 cells assessed as induction of ROS generation at 5 uM after 1 hr by H2DCFDA probe based flow cytometric analysis; format: cell-based; conditions: PC-3
NAD(P)H dehydrogenase [quinone] 1 (Homo sapiens), sequence (P15559 whole entry): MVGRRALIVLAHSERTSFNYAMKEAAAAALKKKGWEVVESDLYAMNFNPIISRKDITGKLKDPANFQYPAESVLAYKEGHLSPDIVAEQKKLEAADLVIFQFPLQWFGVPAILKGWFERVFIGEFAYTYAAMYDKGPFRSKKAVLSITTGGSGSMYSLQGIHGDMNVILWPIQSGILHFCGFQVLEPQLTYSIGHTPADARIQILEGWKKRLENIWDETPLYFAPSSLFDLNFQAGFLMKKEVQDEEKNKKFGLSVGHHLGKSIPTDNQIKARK

PC-3 [30] = assay: Induction of apoptosis in human PC3 cells assessed as externalization of phosphatidylserine on cell surface by measuring early apoptotic cells at 5 uM pretreated with NAC measured after 6 hrs by Annexin-V/FITC/PI staining by flow cytometry (reference value: 0.93 +/- 0.05%); format: functional
PC-3 [31] = assay: Induction of apoptosis in human PC3 cells assessed as externalization of phosphatidylserine on cell surface by measuring late apoptotic cells at 5 uM pretreated with NAC measured after 6 hrs by Annexin-V/FITC/PI staining by flow cytometry (reference value: 0%); format: functional
PC-3 [32] = assay: Induction of apoptosis in human PC3 cells assessed as externalization of phosphatidylserine on cell surface by measuring early apoptotic cells at 5 uM cotreated with NQO1 inhibitor dicoumarol measured after 6 hrs by Annexin-V/FITC/PI staining by flow cytometry (reference value: 0.93 +/- 0.05%); format: functional; set-up: scale not given: the % may be the effect or the level left
PC-3 [33] = assay: Induction of apoptosis in human PC3 cells assessed as externalization of phosphatidylserine on cell surface by measuring late apoptotic cells at 5 uM cotreated with NQO1 inhibitor dicoumarol measured after 6 hrs by Annexin-V/FITC/PI staining by flow cytometry (reference value: 0%); format: functional; set-up: scale not given: the % may be the effect or the level left

Structure (SMILES)	IC50 [3]	IC50 [4]	IC50 [5]	IC50 [6]	IC50 [7]	IC50 [8]	IC50 [9]	IC50 [10]	IC50 (Mus musculus)	Ratio IC50 (HL-60 [12])	Ratio IC50 (L929 [13])	Ratio IC50 (HCT-116 [14])	Ratio IC50 (HCT-116 [15])	Ratio IC50 (PC-3 [17])	Ratio IC50 (V79 [18])	Ratio IC50 (L929 [19])	Ratio IC50 (L929 [22])	Ratio IC50 [23]	Ratio IC50 (V79 [24])	Ratio IC50 (L929 [25])	also measured
CC(=O)N[C@@H](CS)C(=O)O [ACETYLCYSTEINE]	–	–	–	–	–	–	–	–	–	–	–	–	–	–	–	–	–	–	–	–	Activity (PC-3 [1]): 0.87%; Activity (PC-3 [2]): 0%
[N-]=[N+]=NCC1CC2=C(O1)C(=O)c1ccccc1C2=O (configuration not stated)	0.31 µM	0.24 µM	0.39 µM	0.35 µM	0.2 µM	0.35 µM	3.21 µM	2.47 µM	2.15 µM	7.9	6.9	13.3	10.2	8.2	6.3	5.5	6.1	16	12.3	10.7	Ratio IC50 (HL-60 [11]): 10.3; Ratio IC50 (HCT-116 [16]): 8.9; Ratio IC50 (SF-295 [20]): 9.1; Ratio IC50 (SF-295 [21]): 7; Ratio IC50 (OVCAR-8 [26]): 9.1; Ratio IC50 (OVCAR-8 [27]): 7; Ratio IC50 (L929 [28]): 6.1
CC1(C)OC2=C(C(=O)c3ccccc3C2=O)C1Nc1cccc(-c2cn(C[Se]c3ccccc3)nn2)c1 (configuration not stated)	1.08 µM	1.28 µM	1.71 µM	1.08 µM	0.88 µM	0.68 µM	3.33 µM	3.78 µM	3.38 µM	3.5	3.1	2.6	2.9	1.9	2.2	1.9	3.1	3.7	4.2	3.8	Ratio IC50 (HL-60 [11]): 3; Ratio IC50 (HCT-116 [16]): 2.6; Ratio IC50 (SF-295 [20]): 3; Ratio IC50 (SF-295 [21]): 3.5; Ratio IC50 (OVCAR-8 [26]): 4.8; Ratio IC50 (OVCAR-8 [27]): 5.5; Ratio IC50 (L929 [28]): 4.9
[N-]=[N+]=NCC1CC2=C(O1)c1ccccc1C(=O)C2=O (configuration not stated)	0.82 µM	0.63 µM	0.51 µM	0.39 µM	0.39 µM	0.35 µM	1.8 µM	0.82 µM	1.06 µM	1	1.2	2.8	1.3	3.5	1.6	2	2.7	4.6	2.1	2.7	Ratio IC50 (SF-295 [20]): 4.6; Ratio IC50 (OVCAR-8 [26]): 5.1; Ratio IC50 (OVCAR-8 [27]): 2.3; Ratio IC50 (L929 [28]): 3
CC1(C)OC2=C(C(=O)C(=O)c3ccccc32)C1Nc1cccc(-c2cn(C[Se]c3ccccc3)nn2)c1 (configuration not stated)	0.07 µM	0.14 µM	0.38 µM	0.34 µM	0.23 µM	0.2 µM	1.39 µM	1.13 µM	0.94 µM	16.1	13.4	9.9	8	3.6	2.9	2.4	2.7	6	4.9	4	Ratio IC50 (HL-60 [11]): 19.8; Ratio IC50 (HCT-116 [16]): 6.7; Ratio IC50 (OVCAR-8 [26]): 6.9; Ratio IC50 (OVCAR-8 [27]): 5.6; Ratio IC50 (L929 [28]): 4.7; Activity [29]: Active; Activity (PC-3 [1]): 16.61%; Activity (PC-3 [2]): 3.27%; Activity (PC-3 [30]): 0.89%; Activity (PC-3 [31]): 0%; Activity (PC-3 [32]): 0.91%; Activity (PC-3 [33]): 0%
